This passage reports inhibition and IC50 results from ChEMBL document CHEMBL4190330, “Discovery of Potent and Selective A2A Antagonists with Efficacy in Animal Models of Parkinson's Disease and Depression” (ACS Med Chem Lett, 2017).

The target of assay [1] is T1, Adenosine receptor A2b (Homo sapiens) (UniProt P29275).
T1 sequence (whole entry): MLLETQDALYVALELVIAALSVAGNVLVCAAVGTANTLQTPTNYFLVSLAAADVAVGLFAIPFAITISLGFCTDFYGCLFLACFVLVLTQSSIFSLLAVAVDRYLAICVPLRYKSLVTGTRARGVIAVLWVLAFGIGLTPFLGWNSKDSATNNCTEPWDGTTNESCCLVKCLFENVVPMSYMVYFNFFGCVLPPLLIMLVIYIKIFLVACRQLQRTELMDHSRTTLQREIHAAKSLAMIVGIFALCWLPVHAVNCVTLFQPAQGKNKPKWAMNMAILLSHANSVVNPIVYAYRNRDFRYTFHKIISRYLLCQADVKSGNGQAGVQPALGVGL
Nature of the assay: Antagonist activity at human A2B receptor expressed in HEK293 cell membranes assessed as inhibition of NECA-induced cAMP level at 10 uM pretreated for 15 mins followed by NECA addition measured after 15 mins by HTRF assay. Format: functional, cell-based. A digest of the protocol:
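HTRF cAMP functional assay on the human receptor isoform, run in triplicate at 12 concentrations with a top concentration of 10 µM, in two independent experiments. Inhibition at 10 µM is recorded where no Ki could be derived.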
On the technique in general: cAMP levels reflect the balance of adenylyl cyclase and phosphodiesterase activity.

Another assay addresses Cytochrome P450 2C9 (Homo sapiens, UniProt P11712). As to the kind of experiment: Inhibition of CYP2C9 (unknown origin). In kind it is ADME.

Bounds are passed on as bounds.

Cytochrome P450 2C9, sequence (P11712 whole entry): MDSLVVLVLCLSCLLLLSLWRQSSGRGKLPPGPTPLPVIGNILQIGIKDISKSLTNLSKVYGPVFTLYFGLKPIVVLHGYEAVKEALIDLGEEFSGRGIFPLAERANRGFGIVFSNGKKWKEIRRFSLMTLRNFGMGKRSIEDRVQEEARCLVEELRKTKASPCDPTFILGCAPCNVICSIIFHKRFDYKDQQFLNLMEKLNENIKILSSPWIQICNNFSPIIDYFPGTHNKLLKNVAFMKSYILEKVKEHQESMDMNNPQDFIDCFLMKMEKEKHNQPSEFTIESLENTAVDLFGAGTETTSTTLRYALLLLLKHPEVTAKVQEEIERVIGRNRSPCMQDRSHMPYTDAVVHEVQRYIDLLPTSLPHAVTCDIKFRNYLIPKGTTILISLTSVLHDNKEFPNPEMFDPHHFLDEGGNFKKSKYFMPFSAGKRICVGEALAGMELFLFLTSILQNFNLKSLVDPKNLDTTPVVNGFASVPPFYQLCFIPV

For the compound `COCCOc1ccc(N2CCN(CCn3c(=O)n(C)c4c3nc(N)n3nc(-c5nccs5)nc43)CC2)cc1F`, the inhibition in assay [1] is less than 50%. Moreover, the IC50 against Cytochrome P450 2C9 was more than 10 µM.

Usually inhibition stands for the percentage by which the read-out fell short of the control. What is called IC50 is the concentration that gives 50% inhibition. Read a low IC50 as inhibition by little substance.
